Source: PubChem (several laboratories)
pPAFAH FP inh – pPAFAH (human) enzyme inhibition; recombinant pPAFAH, FP-rhodamine probe fluorescence polarization; inhibition, % at 3.39 µM; 330,000 tested, 1.5% active;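 active = inhibition above the mean inhibition across the screen plus 3 SD, cut at about 25% in these data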;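 note: inhibitors block binding of the rhodamine activity-based probe so polarization drops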
NR3A LBD binder – modulators (binders) of human NR3A ligand-binding domain; NR3A LBD differential scanning fluorimetry, Tm shift; 0% = protein alone, 100% = glycine-bound protein; Tm shift relative to glycine control, % at 25 µM; 340,000 tested, 2.5% active; AID 1259313;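 active = melting temperature shift of at least 10% of the positive control shift, at one fixed dose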
PAFAH2 inh – PAFAH2 (human) inhibition. Q99487. inhibition, % at 3.39 µM. recombinant PAFAH2, FP-rhodamine activity probe, fluorescence polarization. 340,000 tested, 0.99% active. AID 492956;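 active = inhibition above the mean over all tested compounds plus 3 SD, cut at about 30% in these data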;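 note: inhibitors block probe labeling of enzyme so polarization drops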
UCH37 inh – human UCH37 deubiquitinating enzyme inhibition. Q9Y5K5. purified proteasome/UCH37, Ub-AMC cleavage fluorescence. inhibition, % (concentration not given with the values). 330,000 tested, 0.33% active. AID 588478;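 active = mean inhibition over replicate wells above about 20%, limit read from the data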
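Material: human UCH37 enzyme supplied as purified proteasome complex. Measure: % inhibition of Ub-AMC cleavage fluorescence. Medium: pH 7.4 Tris-HCl (50 mM) with ovalbumin, ATP-MgCl2, DTT. Times: 30 min preincubation with enzyme, 25 min cleavage at room temperature. Detection: AMC fluorescence intensity at 355/460 nm.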
PAFAH1B2 FP inh – blocks human PAF acetylhydrolase 1b catalytic subunit 2. P68402. recombinant PAFAH1B2, FP-rhodamine activity probe, fluorescence polarization. inhibition, % at 3.39 µM. 340,000 tested, 1.2% active;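 active = inhibition above the mean of all tested compounds plus 3 SD, cut at about 24% in these data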
Target sequence (P68402 whole entry, looked up): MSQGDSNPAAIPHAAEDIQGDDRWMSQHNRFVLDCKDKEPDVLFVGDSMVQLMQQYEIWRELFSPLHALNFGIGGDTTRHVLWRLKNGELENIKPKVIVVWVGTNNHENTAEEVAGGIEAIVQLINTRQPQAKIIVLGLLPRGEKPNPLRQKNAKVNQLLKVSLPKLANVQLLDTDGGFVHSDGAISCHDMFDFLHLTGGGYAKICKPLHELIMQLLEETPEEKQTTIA
PAFAH1B3 inh – PAFAH1B3 (human) inhibition; inhibition, % at 3.39 µM; 340,000 tested, 0.28% active; Q15102; AID 492972; recombinant PAFAH1B3, FP-rhodamine probe, fluorescence polarization;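 active = inhibition above the screen-wide average of all tested compounds plus 3 SD, cut at about 25% in these data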
Target sequence (Q15102 whole entry, looked up): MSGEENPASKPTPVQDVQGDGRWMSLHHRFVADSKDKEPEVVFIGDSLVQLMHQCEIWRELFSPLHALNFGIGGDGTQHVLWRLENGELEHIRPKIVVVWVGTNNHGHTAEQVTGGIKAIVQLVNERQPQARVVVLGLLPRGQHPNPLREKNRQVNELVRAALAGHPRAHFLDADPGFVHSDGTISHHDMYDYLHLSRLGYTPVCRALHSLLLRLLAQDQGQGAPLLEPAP
PAFAH1B3 confirm – confirmation of human PAFAH1B3 inhibitors; shares compounds with PAFAH1B3 inh; recombinant PAFAH1B3, FP-Rh activity-based probe, fluorescence polarization; inhibition, % at 3.39 µM; 390 tested, 30% active; AID 493032;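 active = average inhibition over triplicate runs above the hit cutoff set in the earlier primary screen, cut at about 25% in these data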
Hits are given with their value; – = inactive; · = no result shown; ! = not active in a repeat. Rows were chosen to be rich in hits. Some 4.8% of all compounds tested hit in one or more screens of this group.

SMILES	pPAFAH FP inh	NR3A LBD binder	PAFAH2 inh	UCH37 inh	PAFAH1B2 FP inh	PAFAH1B3 inh	PAFAH1B3 confirm
Cn1cccc1CC(=O)NN=Cc1ccc(Cl)cc1	·	·	·	–	·	·	·
COc1ccccc1NC1=C(N2CCCCC2)C(=O)c2ccccc2C1=O	–	–	–	52	–	42	–
COc1ccccc1NS(=O)(=O)c1cc(NC(=NS(=O)(=O)c2ccccc2)c2ccc(F)cc2)ccc1Cl	·	·	·	–	·	·	·
O=C(NN=Cc1cccnc1)c1cccc(Cl)c1	·	·	·	–	·	·	·
CC1=NN(c2nc(-c3ccc(C)cc3)cs2)C(=O)C1N=Nc1cccc(O)c1 (centres undefined)	–	12	–	–	–	26	–
O=C(O)c1cccc(NN=Cc2ccc(F)c(F)c2)c1	·	·	·	–	·	·	·
N#Cc1cc2ccc(N3CCOCC3)cc2cc1C#N	–	–	–	–	–	60	–
N=C1/C(=C/c2ccc(-c3cccc(C(=O)O)c3)o2)C(=O)N=C2SC(CC(=O)N3CCOCC3)=NN12	–	–	–	24	–	30	–
COc1ccc(CCN2C(=O)C(Oc3ccccc3C)C2c2ccc3c(c2)OCO3)cc1 (centres undefined)	–	–	–	–	–	–	·
Cc1ccc(-c2cc(C(=O)NN=Cc3ccoc3)c3ccccc3n2)cc1	·	·	·	–	·	·	·
Cc1ccc(NC2=C(N3CCCCC3)C(=O)c3ccccc3C2=O)cc1	–	–	–	23	–	41	–
Cc1cc(N/N=C/c2c(O)ccc3ccccc23)nc(-c2ccccc2O)n1	–	14	–	·	–	30	–
O=c1cc(-c2ccc(O)c(O)c2)oc2c(C3O[C@H](CO)[C@@H](O)[C@H](O)[C@H]3O)c(O)cc(O)c12 (some centres undefined)	–	–	–	–	–	30	–
CC(Nc1cccc2ccccc12)C(=O)N/N=C/c1ccccn1 (centres undefined)	–	–	–	·	–	36	–
Cc1nc(N)sc1-c1csc(Nc2cccc(C(=O)O)c2)n1	·	–	–	–	–	29	–
COc1cc(-c2cc(C(=O)Nc3ccc(S(N)(=O)=O)cc3)c3ccccc3n2)cc(OC)c1OC	–	–	–	–	–	–	·
O=C(/C=C/c1ccc(O)cc1)c1ccc(NC2=C(N3CCCCC3)C(=O)c3ccccc3C2=O)cc1	–	–	–	22	–	54	–
CC1OC(Nc2cccc3ccccc23)C(O)C(O)C1O (centres undefined)	–	·	–	–	–	32	–
O=C(COC(=O)c1ccc([N+](=O)[O-])s1)NC(c1ccccc1)c1ccccc1	–	–	–	–	–	42	–
COc1cccc(C(=O)C(C#N)=NNc2cccc(-c3ccnc(C)n3)c2)c1	·	·	·	–	·	·	·
Cc1cc([N+](=O)[O-])nn1Cc1ccc(C(=O)NN=Cc2ccccc2)cc1	·	·	·	–	·	·	·
CNCCCC12CCC(c3ccccc31)c1ccccc12	–	–	–	–	–	50!	–
S=C(Nc1ccc2nsnc2c1)N1CCCCC1	–	–	–	–	–	51	–
Cc1ccc(CNC(=O)CON=Cc2ccc(C(C)(C)C)cc2)cc1	·	·	·	–	·	·	·
Cc1ccc2nc(-c3ccc(NC(=S)NC(=O)C(C)C)cc3)sc2c1	–	–	–	–	–	–	·
SMILES	pPAFAH FP inh	NR3A LBD binder	PAFAH2 inh	UCH37 inh	PAFAH1B2 FP inh	PAFAH1B3 inh	PAFAH1B3 confirm
Cc1cc(C(=O)NN=Cc2cc(Br)cc(Br)c2OC(=O)c2cccc(F)c2)n[nH]1	·	·	·	–	·	·	·
COc1ccc2cc(C(=O)N/N=C/c3sc4ccccc4c3O)ccc2c1	–	12	–	·	–	30	–
Cc1ccccc1NC(=O)CCC(=O)NN=Cc1cc([N+](=O)[O-])ccc1O	·	·	·	–	·	·	·
O=C(NN=Cc1cccc2ccccc12)c1ccccc1Cl	·	·	·	–	·	·	·
C=CCc1cccc(/C=N/NC(=O)CNc2cccc3ccccc23)c1O	–	30	–	·	–	26	–
Cc1cc(C(=O)NN=Cc2cccc([N+](=O)[O-])c2O)n[nH]1	·	·	·	–	·	·	·
CC(=O)N(/N=C1\Sc2ccccc2C1=O)c1cccc(C)c1	–	–	–	·	–	42	54
CCNC(=O)COC(=O)/C=C/c1ccccc1[N+](=O)[O-]	–	–	–	–	–	–	·
CC(=O)N1CCn2c3c(c(=O)c4cc(C)ccc42)CCC31 (centres undefined)	–	–	–	–	–	41	–
Cc1ccc(S(=O)(=O)N2CCOCC2)cc1NC(=O)COc1ccc(C(=O)c2ccccc2)cc1	–	–	–	–	–	–	·
O=C(CSc1ncc(S(=O)(=O)c2ccccc2)c(=O)[nH]1)Nc1ccccc1Cl	–	–	–	–	–	56	51
COc1cccc(C=Nn2c(SC)nnc2-c2ccccc2)c1OC	·	·	·	–	·	·	·
CC(C)(C)c1ccc(NC(=O)COC(=O)c2ccc([N+](=O)[O-])s2)cc1	–	–	–	–	–	38	–
N#CC(C#N)=C1C=C2C=C(N3CCOCC3)CCC2CC1 (centres undefined)	·	–	–	–	–	34	–
O=C(NN=Cc1cccnc1)c1ccccc1	·	·	·	–	·	·	·
Cc1cn2c(N)c(C=C3C=C(Cl)C(=O)C(Cl)=C3)c(=O)nc2s1	·	–	–	–	–	35	–
O=C1C=C(O)c2[nH]c(=O)ccc2C1=O	·	–	–	·	–	53	–
COc1ccccc1C=NNS(=O)(=O)c1ccccc1	·	·	·	–	·	·	·
CC(=O)c1sc(Nc2nc3cc4c(cc3s2)OCO4)nc1C	·	–	–	–	–	–	·
